Among the data in ChEMBL document CHEMBL1149148, “Synthesis and structure-activity relationships of novel 7-substituted 1,4-dihydro-4-oxo-1-(2-thiazolyl)-1,8-naphthyridine-3-carboxylic acids as antitumor agents. Part 2” (J Med Chem, 2004) are IC50 and T/C values, retold here.

In brackets after ≈: the same amount, converted by molar mass.

The test system of one experiment is SK-OV-3. Nature of the experiment: Cytotoxic activity against human tumor SK-OV-3 ovary cells. Conditions: SK-OV-3, Female gonad. The format is functional, cell-based. The procedure, abridged:
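SKOV3 cells grown in RPMI 1640 with 10% heat-inactivated FBS. Cells at (1-2) × 10⁴ cells/mL, preincubated 24 h, treated with graded concentrations for 72 h at 37 °C in 5% CO₂. MTT readout (5 mg/mL, 4 h), formazan in DMSO, absorbance 570 nm/690 nm. IC50 is the concentration for 50% absorbance reduction vs control. Mean of at least two independent experiments.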

The subject of the next experiment is SCaBER. The experiment can be described thus: Cytotoxic activity against human tumor SCaBER bladder cells. The format is functional, cell-based. The method, boiled down:
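SCaBER cells maintained in EMEM with 10% FBS and nonessential amino acids. Seeded at (1-2) × 10⁴ cells/mL, 24 h preincubation, then 72 h compound exposure at various concentrations at 37 °C in 5% CO₂. MTT (5 mg/mL) for 4 h, then DMSO, read at 570/690 nm. IC50 is 50% absorbance drop vs control. At least two independent experiments averaged.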

Another experiment deals with HL-60. Nature of the experiment: Cytotoxic activity against human tumor HL-60 leukemia cells. The experiment is classed as functional, cell-based. The procedure, abridged:
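HL-60 cells grown in RPMI 1640 with 20% FBS. Seeded at (1-2) × 10⁴ cells/mL, preincubated 24 h, then exposed to a range of compound concentrations for 72 h at 37 °C in 5% CO₂. Read by MTT (5 mg/mL solution, 4 h), formazan dissolved in DMSO, absorbance 570 nm/690 nm. IC50 is the concentration giving 50% absorbance reduction vs control. Mean of at least two independent experiments.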

The subject of the next experiment is SBC-3. The experiment can be described thus: Cytotoxic activity against human tumor SBC-3 lung cells. The experiment is classed as functional, cell-based. The method, boiled down: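 SBC-3 cells cultured in RPMI 1640 plus 10% FBS. Plated at (1-2) × 10⁴ cells/mL, preincubated 24 h, then compound at various concentrations for 72 h at 37 °C in 5% CO₂. MTT solution (5 mg/mL) for 4 h, DMSO solubilization, absorbance 570 nm with 690 nm reference. IC50 is the dose halving absorbance vs control. Mean of at least two independent runs.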

The subject of another experiment is Hs746T. Nature of the experiment: Cytotoxic activity against human tumor Hs 746.T stomach cells. The experiment is classed as functional, cell-based. The method, boiled down:
(§1)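 Hs746T and PANC-1 cells kept in Dulbecco's modified Eagle's medium with 10% FBS. Seeded at (1-2) × 10⁴ cells/mL, 24 h preincubation, then graded compound concentrations for 72 h at 37 °C in 5% CO₂. MTT (5 mg/mL solution) added for 4 h, formazan taken up in DMSO, read at 570/690 nm. IC50 is 50% absorbance reduction relative to control. At least two independent experiments averaged.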

Another experiment concerns PANC-1. The experiment can be described thus: Cytotoxic activity against human tumor PANC-1 pancreas cells. The format is functional, cell-based. The procedure, abridged:
as §1

In experiment [1] the test system is Mus musculus. The experiment can be described thus: Ratio of median survival time of treated mice (T) to that of median survival time of controls (C) in mice infected with p388 cells (in vivo) at a dose of 3.13 mg/kg. The format is functional. The method, boiled down: (§2)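 BDF1 mice implanted ip with 0.1 mL diluted ascites fluid carrying 10⁶ P388 leukemia cells. Dosing ip on days 1 and 5 after implantation. Test compounds were suspended in 0.4% CMC, and reference drugs were dissolved and diluted in distilled water. Seven mice per group. T/C (%) = median survival time of treated group / median survival time of control group × 100.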

Experiment [2] has as its system Mus musculus. Nature of the experiment: Ratio of median survival time of treated mice (T) to that of median survival time of controls (C) in mice infected with p388 cells (in vivo) at a dose of 25 mg/kg. The experiment is classed as functional. The procedure, abridged: as §2
The test system of experiment [3] is Mus musculus. Nature of the experiment: Ratio of median survival time of treated mice (T) to that of median survival time of controls (C) in mice infected with p388 cells (in vivo) at a dose of 1.56 mg/kg. The experiment is classed as functional. The procedure, abridged: as §2
Experiment [4] relates to Mus musculus. Nature of the experiment: Ratio of median survival time of treated mice (T) to that of median survival time of controls (C) in mice infected with p388 cells (in vivo) at a dose of 50 mg/kg. The experiment is classed as functional. The method, boiled down: as §2
Experiment [5] concerns Mus musculus. The experiment can be described thus: Ratio of median survival time of treated mice (T) to that of median survival time of controls (C) in mice infected with p388 cells (in vivo) at a dose of 6.25 mg/kg. The experiment is classed as functional. The method, boiled down:
as §2

In experiment [6] the test system is Mus musculus. Nature of the experiment: Ratio of median survival time of treated mice (T) to that of median survival time of controls (C) in mice infected with p388 cells (in vivo) at a dose of 12.5 mg/kg. The format is functional. The method, boiled down:
as §2

Experiment [7] has as its system Mus musculus. The experiment can be described thus: Ratio of median survival time of treated mice (T) to that of median survival time of controls (C) in mice infected with p388 cells (in vivo) at a dose of 0.78 mg/kg. The format is functional. The procedure, abridged: as §2

Consider `CN[C@H]1CN(c2ccc3c(=O)c(C(=O)O)cn(-c4nccs4)c3n2)C[C@@H]1OC` [VOSAROXIN], for which the IC50 in the experiment on SK-OV-3 was found to be 0.266 mg/L (≈ 0.663 µM); with SCaBER it was 0.121 mg/L (≈ 0.301 µM); with HL-60 it was 0.0498 mg/L (≈ 0.124 µM); in the experiment with SBC-3, 0.0319 mg/L (≈ 0.0795 µM); with Hs746T, 0.194 mg/L (≈ 0.483 µM); in the experiment on PANC-1, 0.388 mg/L (≈ 0.967 µM).

Regarding `COc1cc([C@@H]2c3cc4c(cc3[C@@H](O[C@@H]3O[C@@H]5CO[C@@H](C)O[C@H]5[C@H](O)[C@H]3O)[C@H]3COC(=O)[C@H]23)OCO4)cc(OC)c1O` [ETOPOSIDE], the IC50 with SK-OV-3 came out at 1.06 mg/L (≈ 1.8 µM); with SCaBER, 0.276 mg/L (≈ 0.469 µM); with HL-60 it was 0.15 mg/L (≈ 0.255 µM); in the experiment with SBC-3, 0.0676 mg/L (≈ 0.115 µM); with Hs746T, 3.29 mg/L (≈ 5.59 µM); in the experiment with PANC-1, 1.6 mg/L (≈ 2.72 µM). In addition, the T/C was 175% with Mus musculus [1]; >375% in the experiment on Mus musculus [2]; 150% in the experiment with Mus musculus [3]; >375% in the experiment with Mus musculus [4]; 200% with Mus musculus [5]; 250% in the experiment with Mus musculus [6]. In the experiment on Mus musculus [7], the T/C is 138%.

For orientation: IC50 means the midpoint of a concentration-inhibition curve. A word on the T/C: it is the ratio of treated to control.
